In ChEMBL document CHEMBL1157378, “Role for cell density in antifungal drug resistance in Candida albicans biofilms” (2007):
≈ marks a conversion by molar mass, not a printed value.

Legend:
Assay type in all cases: functional
Candida albicans [1] = assay: Antimicrobial activity against Candida albicans GDH2346 dissociated biofilms at cell density of 10^3 cells/ml after 24 hrs by XTT assay; settings: GDH2346, 24 h
How it was run: (§1)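 Biofilms grown from 1 x 10^6 cells/ml in RPMI on polystyrene 96-well plates, 48 h at 37°C in a moist chamber, then washed and scraped into 100 µl RPMI. Cells used undiluted (about 2 x 10^8 cells/ml equivalent) or diluted to a low density set against an A600 standard curve. A twofold drug series was added for 24 h at 37°C. Read-out was XTT/menadione at 490 nm.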

Candida albicans [2] = assay: Antimicrobial activity against Cdr1, Cdr2 and Mdr1 deficient Candida albicans DSY1050 intact biofilms after 24 hrs by XTT assay; settings: DSY1050, 24 h
How it was run: (§2)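 Intact biofilms formed from 1 x 10^6 cells/ml in RPMI in polystyrene microtiter wells, 48 h at 37°C in a moist chamber, then washed once and covered with 100 µl RPMI. A twofold drug series was added in the same well for 24 h at 37°C. Metabolic activity was read by XTT (0.5 g/liter, 1 µM menadione, up to 2 h) at 490 nm.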

Candida albicans [3] = assay: Antimicrobial activity against Candida albicans FH1 intact biofilms after 24 hrs by XTT assay; settings: FH1, 24 h; how it was run: as §2
Candida albicans [4] = assay: Antimicrobial activity against Cdr1, Cdr2 and Mdr1 deficient Candida albicans DSY1050 at planktonic cell density of 10^3 cells/ml after 24 hrs by XTT assay; settings: DSY1050, 24 h
How it was run: (§3)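 Planktonic yeast grown in YNB with 50 mM glucose at room temperature with shaking, subcultured to about 2 x 10^8 cells/ml, then washed and resuspended in MOPS-buffered RPMI 1640 with L-glutamine at the stated density. 100 µl of cells was mixed with 100 µl of a twofold drug series (prepared at 1,024 to 0.0313 µg/ml) and incubated for 24 h at 37°C. Read-out was XTT with 1 µM menadione at 37°C, absorbance at 490 nm.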

Candida albicans [5] = assay: Antimicrobial activity against Candida albicans SC5314 at planktonic cell density of 10^3 cells/ml after 24 hrs by XTT assay; settings: SC5314, 24 h; how it was run: as §3
Candida albicans [6] = assay: Antimicrobial activity against Candida albicans GDH2346 at planktonic cell density of 10^8 cells/ml after 24 hrs by XTT assay; settings: GDH2346, 24 h; how it was run: as §3
Candida albicans [7] = assay: Antimicrobial activity against Chk1 deficient Candida albicans CHK21 at planktonic cell density of 10^8 cells/ml after 24 hrs by XTT assay; settings: CHK21, 24 h; how it was run: as §3
Candida albicans [8] = assay: Antimicrobial activity against Candida albicans FH1 at planktonic cell density of 10^3 cells/ml after 24 hrs by XTT assay; settings: FH1, 24 h
How it was run: (§4)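 YNB-grown yeast (50 mM glucose, room temperature, shaken, to ~2 x 10^8 cells/ml) washed into MOPS-buffered RPMI 1640 with L-glutamine and set to the stated density. Exposed to twofold serial drug dilutions (1,024 to 0.0313 µg/ml) at 37°C, 48 h (caspofungin 24 h), with drug-free controls. Read-out: XTT (0.5 g/liter) plus 1 µM menadione, formazan at 490 nm.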

Candida albicans [9] = assay: Antimicrobial activity against fluconazole-resistant Candida albicans FH5 at planktonic cell density of 10^8 cells/ml after 24 hrs by XTT assay; settings: FH5, 24 h; how it was run: as §4
Candida albicans [10] = assay: Antimicrobial activity against Candida albicans FH1 dissociated biofilms at cell density of 10^3 cells/ml after 24 hrs by XTT assay; settings: FH1, 24 h
How it was run: (§5)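 Polystyrene-well biofilms (48 h, 37°C) washed, then broken up in 100 µl RPMI by scraping and aspiration. Cells used undiluted (about 2 x 10^8 cells/ml equivalent) or adjusted by A600 against a hemacytometer-calibrated yeast standard curve. Drug exposure at 37°C for 48 h (caspofungin 24 h), then XTT/menadione read at 490 nm.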

Candida albicans [11] = assay: Antimicrobial activity against Candida albicans SC5314 intact biofilms after 24 hrs by XTT assay; settings: SC5314, 24 h; how it was run: as §2
Candida albicans [12] = assay: Antimicrobial activity against Cdr1, Cdr2 and Mdr1 deficient Candida albicans DSY1050 at planktonic cell density of 10^8 cells/ml after 24 hrs by XTT assay; settings: DSY1050, 24 h; how it was run: as §3
Candida albicans [13] = assay: Antimicrobial activity against Chk1 deficient Candida albicans CHK21 dissociated biofilms at cell density of 10^8 cells/ml after 24 hrs by XTT assay; settings: CHK21, 24 h; how it was run: as §1
Candida albicans [14] = assay: Antimicrobial activity against Candida albicans SC5314 dissociated biofilms at cell density of 10^8 cells/ml after 24 hrs by XTT assay; settings: SC5314, 24 h; how it was run: as §1
Candida albicans [15] = assay: Antimicrobial activity against Candida albicans FH1 at planktonic cell density of 10^8 cells/ml after 24 hrs by XTT assay; settings: FH1, 24 h; how it was run: as §3
Candida albicans [16] = assay: Antimicrobial activity against Candida albicans GDH2346 at planktonic cell density of 10^3 cells/ml after 24 hrs by XTT assay; settings: GDH2346, 24 h; how it was run: as §3
Candida albicans [17] = assay: Antimicrobial activity against Chk1 deficient Candida albicans CHK21 intact biofilms after 24 hrs by XTT assay; settings: CHK21, 24 h; how it was run: as §2
Candida albicans [18] = assay: Antimicrobial activity against fluconazole-resistant Candida albicans FH5 dissociated biofilms at cell density of 10^3 cells/ml after 24 hrs by XTT assay; settings: FH5, 24 h; how it was run: as §5
Candida albicans [19] = assay: Antimicrobial activity against fluconazole-resistant Candida albicans FH5 at planktonic cell density of 10^3 cells/ml after 24 hrs by XTT assay; settings: FH5, 24 h; how it was run: as §4
Candida albicans [20] = assay: Antimicrobial activity against Candida albicans GDH2346 intact biofilms after 24 hrs by XTT assay; settings: GDH2346, 24 h; how it was run: as §2
Candida albicans [21] = assay: Antimicrobial activity against Cdr1, Cdr2 and Mdr1 deficient Candida albicans DSY1050 dissociated biofilms at cell density of 10^3 cells/ml after 24 hrs by XTT assay; settings: DSY1050, 24 h; how it was run: as §1
Candida albicans [22] = assay: Antimicrobial activity against Cdr1, Cdr2 and Mdr1 deficient Candida albicans DSY1050 dissociated biofilms at cell density of 10^8 cells/ml after 24 hrs by XTT assay; settings: DSY1050, 24 h; how it was run: as §1
Candida albicans [23] = assay: Antimicrobial activity against Candida albicans SC5314 dissociated biofilms at cell density of 10^3 cells/ml after 24 hrs by XTT assay; settings: SC5314, 24 h; how it was run: as §5
Candida albicans [24] = assay: Antimicrobial activity against fluconazole-resistant Candida albicans FH5 dissociated biofilms at cell density of 10^8 cells/ml after 24 hrs by XTT assay; settings: FH5, 24 h; how it was run: as §5
Candida albicans [25] = assay: Antimicrobial activity against fluconazole-resistant Candida albicans FH5 intact biofilms after 24 hrs by XTT assay; settings: FH5, 24 h
How it was run: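 Biofilm seeded at 1 x 10^6 cells/ml in RPMI in polystyrene microtiter wells and grown 48 h at 37°C in a moist chamber. Washed once and drug added to the same well (twofold dilutions, 1,024 to 0.0313 µg/ml) for 48 h at 37°C (caspofungin 24 h). Read-out: XTT/menadione reduction at 490 nm.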

Candida albicans [26] = assay: Antimicrobial activity against Chk1 deficient Candida albicans CHK21 at planktonic cell density of 10^3 cells/ml after 24 hrs by XTT assay; settings: CHK21, 24 h; how it was run: as §4
Candida albicans [27] = assay: Antimicrobial activity against Candida albicans FH1 dissociated biofilms at cell density of 10^8 cells/ml after 24 hrs by XTT assay; settings: FH1, 24 h; how it was run: as §1
Candida albicans [28] = assay: Antimicrobial activity against Candida albicans SC5314 at planktonic cell density of 10^8 cells/ml after 24 hrs by XTT assay; settings: SC5314, 24 h; how it was run: as §3
Candida albicans [29] = assay: Antimicrobial activity against Candida albicans GDH2346 dissociated biofilms at cell density of 10^8 cells/ml after 24 hrs by XTT assay; settings: GDH2346, 24 h; how it was run: as §1
Candida albicans [30] = assay: Antimicrobial activity against Chk1 deficient Candida albicans CHK21 dissociated biofilms at cell density of 10^3 cells/ml after 24 hrs by XTT assay; settings: CHK21, 24 h; how it was run: as §5

CC[C@H](C)C[C@H](C)CCCCCCCCC(=O)N[C@H]1C[C@@H](O)[C@@H](NCCN)NC(=O)[C@@H]2[C@@H](O)CCN2C(=O)[C@H]([C@H](O)CCN)NC(=O)[C@H]([C@H](O)[C@@H](O)c2ccc(O)cc2)NC(=O)[C@@H]2C[C@@H](O)CN2C(=O)[C@H]([C@@H](C)O)NC1=O [CASPOFUNGIN]
MIC80 (Candida albicans [1]): 0.25 µg/mL (≈ 0.229 µM)
MIC80 (Candida albicans [2]): > 32 µg/mL
MIC80 (Candida albicans [3]): > 32 µg/mL
MIC80 (Candida albicans [4]): 0.25 µg/mL (≈ 0.229 µM)
MIC80 (Candida albicans [5]): 0.25 µg/mL (≈ 0.229 µM)
MIC80 (Candida albicans [6]): > 32 µg/mL
MIC80 (Candida albicans [7]): > 32 µg/mL
MIC80 (Candida albicans [8]): 0.5 µg/mL (≈ 0.457 µM)
MIC80 (Candida albicans [9]): > 32 µg/mL
MIC80 (Candida albicans [10]): 0.5 µg/mL (≈ 0.457 µM)
MIC80 (Candida albicans [11]): > 32 µg/mL
MIC80 (Candida albicans [12]): > 32 µg/mL
MIC80 (Candida albicans [13]): > 32 µg/mL
MIC80 (Candida albicans [14]): > 32 µg/mL
MIC80 (Candida albicans [15]): > 32 µg/mL
MIC80 (Candida albicans [16]): 0.125 µg/mL (≈ 0.114 µM)
MIC80 (Candida albicans [17]): > 32 µg/mL
MIC80 (Candida albicans [18]): 0.5 µg/mL (≈ 0.457 µM)
MIC80 (Candida albicans [19]): 0.5 µg/mL (≈ 0.457 µM)
MIC80 (Candida albicans [20]): > 32 µg/mL
MIC80 (Candida albicans [21]): 0.25 µg/mL (≈ 0.229 µM)
MIC80 (Candida albicans [22]): > 32 µg/mL
MIC80 (Candida albicans [23]): 0.5 µg/mL (≈ 0.457 µM)
MIC80 (Candida albicans [24]): > 32 µg/mL
MIC80 (Candida albicans [25]): > 32 µg/mL
MIC80 (Candida albicans [26]): 0.5 µg/mL (≈ 0.457 µM)
MIC80 (Candida albicans [27]): > 32 µg/mL
MIC80 (Candida albicans [28]): > 32 µg/mL
MIC80 (Candida albicans [29]): > 32 µg/mL
MIC80 (Candida albicans [30]): 0.5 µg/mL (≈ 0.457 µM)
